Data on 19 compounds can be found in ChEMBL document CHEMBL3588851, “Antiviral Matrine-Type Alkaloids from the Rhizomes of Sophora tonkinensis” (J Nat Prod, 2015).

The subject of series [1] is Influenza A virus. In words: Antiviral activity against influenza A virus (A/Hanfang/359/95(H3N2)) infected in MDCK cells assessed as inhibition of virus-induced cytopathogenic effect at maximal nontoxic concentration dosed 1 hr after viral adsorption. The class given is functional, organism-based.
A short description of series [2]: Selectivity index, ratio of TC50 for African green monkey Vero cells to IC50 for coxsackievirus B3 infected in African green monkey Vero cells. The class given is toxicity, cell-based. The note with it: read-out: Selectivity Index. The method, boiled down:
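SI = TC50/IC50. TC50 from 48 h CPE-monitored Vero toxicity, calculated by Reed and Muench. IC50 from Vero monolayers infected with 100 TCID50 CVB3, adsorbed 1 h at 37 °C, PBS-washed, then maintained in MEM + 2% FBS with compound at 37 °C.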

Series [3] is described as follows: Cytotoxic activity against African green monkey Vero cells assessed as cytopathogenic effect incubated for 48 hrs. The conditions noted are these: chlorocebus sabaeus, read-out: TC50. The class given is cell-based. In outline:
(§1)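 Cells plated in 96-well plates; after 24 h, monolayers exposed to various concentrations of compound for 48 h at 37 °C, 5% CO2. Toxicity monitored by cytopathogenic effect (CPE). Median toxic concentration (TC50) calculated by the Reed and Muench method.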

Series [4] has as its system Coxsackievirus B3. The experiment in a line: Antiviral activity against coxsackievirus B3 infected in African green monkey Vero cells assessed as inhibition of virus-induced cytopathogenic effect dosed 1 hr after viral adsorption. The class given is functional, organism-based. The conditions noted are these: Enterovirus B. The method, boiled down:
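Confluent Vero monolayers were infected with 100 TCID50 CVB3 and adsorbed for 1 h at 37 °C. They were then washed with PBS and kept at 37 °C in MEM plus 2% FBS, with or without a range of compound concentrations. Ribavirin served as positive control.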

In series [5] the test system is Coxsackievirus B3. The experiment in a line: Antiviral activity against coxsackievirus B3 infected in African green monkey Vero cells assessed as inhibition of virus-induced cytopathogenic effect at maximal nontoxic concentration dosed 1 hr after viral adsorption. The class given is functional, organism-based. The method, boiled down:
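Confluent Vero monolayers in 96-well plates infected with 100 TCID50 CVB3. After 1 h adsorption at 37 °C, cells washed with PBS. Then incubated at 37 °C in maintenance medium (MEM + 2% FBS) with or without compound, tested at its maximal nontoxic concentration.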

The subject of series [6] is Coxsackievirus B3. The experiment in a line: Antiviral activity against coxsackievirus B3 infected in African green monkey Vero cells assessed as inhibition of virus-induced cytopathogenic effect dosed 1 hr after viral adsorption relative to ribavirin. The class given is functional.
For series [7], the system named is Influenza A virus. The experiment in a line: Antiviral activity against influenza A virus (A/Hanfang/359/95(H3N2)) infected in MDCK cells assessed as inhibition of virus-induced cytopathogenic effect dosed 1 hr after viral adsorption. The class given is functional, organism-based.
Series [8] in a line: Selectivity index, ratio of TC50 for […] MDCK cells to IC50 for influenza A virus (A/Hanfang/359/95(H3N2)). The class given is toxicity, cell-based. The note with it: read-out: Selectivity Index. The method, boiled down: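 SI is TC50/IC50. TC50: MDCK cells were plated for 24 h, then exposed to graded compound concentrations for 48 h at 37 °C in 5% CO2, scored by CPE, and calculated by Reed–Muench. IC50 came from the H3N2-infected MDCK assay, with 1 h adsorption and then compound in MEM plus 2% FBS.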

Series [9] is described as follows: Cytotoxic activity against MDCK cells assessed as cytopathogenic effect incubated for 48 hrs. The class given is cell-based, Canis lupus familiaris. The conditions noted are these: dog, read-out: TC50. The method, boiled down:
as §1

The structures appear in SMILES notation. pIC50: −log10 of the molar value. Calls of active or inactive are those of the source. The rule behind the calls is not given here.

With `O=C1[C@@H](O)CC[C@@H]2[C@H]3CCCN4CCC[C@@H](CN12)[C@@H]34`, the inhibition entry in [1] is “inactive”. Also, the selectivity ratio in series [2] came out at 4.1. Besides, in series [3], the CC50 at 48 h turned out to be 757 µM. Also, the pIC50 in series [4] is 3.73.

On to `O=C1CCC[C@@H]2[C@H]3CCC[N+]4([O-])CCC[C@@](O)(CN12)[C@@H]34` (some centres not stated), for which the inhibition entry in series [1] and in series [5] was “inactive” in each case.

As to `O=C1C=C[C@@H](O)[C@@H]2[C@H]3CCC[N+]4([O-])CCC[C@@H](CN12)[C@@H]34` (some centres not stated), the inhibition entry in series [1] was “inactive”. The selectivity ratio in [2] turned out to be 4.3. Further, in series [3], the CC50 at 48 h amounted to 115 µM. Besides, the pIC50 in [4] is 4.57. Besides, the “Ratio IC50” value in [6] is recorded as 45.

For `O=C1CCC[C@@H]2[C@H]3CCCN4CCC[C@@H](CN12)[C@@H]34`, the inhibition entry in [1] and in [5] was “inactive” each time.

Turning to `O=C1C=CC[C@@H]2[C@H]3CCCN4CCC[C@@H](CN12)[C@@H]34`, the inhibition entry in [1] and in series [5] was “inactive” each time.

On to `O=C1CCC[C@@H]2[C@H]3C[C@H](O)CN4CCC[C@@H](CN12)[C@@H]34`, for which the inhibition result in series [1] and in series [5] was “inactive” in each case.

On to `O=C1C=CC[C@@H]2[C@H]3CCC[N+]4([O-])CCC[C@@](O)(CN12)[C@@H]34` (some centres not stated), for which the inhibition result in series [5] was “inactive”.

Consider `CCOC(=O)C1=C[C@@H](OC(CC)CC)[C@H](NC(C)=O)[C@@H](N)C1` [OSELTAMIVIR], for which, in [7], the negative logarithm of the IC50 (pIC50) was 5.97. In addition, the selectivity ratio in [8] was 2870.

For the compound `O=C1C=CC[C@@H]2[C@H]3C[C@H](O)CN4CCC[C@@H](CN12)[C@@H]34`, in [1], the inhibition result was “inactive”. Besides, the selectivity ratio in series [2] is above 3.9. Moreover, in series [3], the CC50 at 48 h is above 762 µM. In addition, the pIC50 in series [4] was 3.71.

As to `O=C1C=CC[C@@H]2[C@H]3CCC[N+]4([O-])CCC[C@@H](CN12)[C@@H]34` (some centres not stated) [OXYSOPHOCARPINE], in series [5], the inhibition result is “inactive”. Moreover, the CC50 at 48 h in series [9] was above 762 µM. Further, the negative-log IC50 (pIC50) in series [7] is 3.39. The selectivity ratio in series [8] is above 1.9.

With `O=C1C=C[C@H](O)[C@@H]2[C@H]3CCCN4CCC[C@@H](CN12)[C@@H]34`, the inhibition result in series [5] was “inactive”. Also, the CC50 at 48 h in [9] amounted to 479 µM. Further, the negative-log IC50 (pIC50) in [7] is 4.07. For the same compound, the selectivity ratio in series [8] is 5.7.

For `O=C1C=CC[C@@H]2[C@H]3CCCN4CCC[C@@](O)(CN12)[C@@H]34`, the inhibition entry in series [5] is “inactive”. For the same compound, the CC50 at 48 h in [9] is above 762 µM. Also, the pIC50 in [7] was 3.36. Moreover, the selectivity ratio in series [8] is above 1.7.

`O=C1CCC[C@@H]2[C@H]3CCCN4CCC[C@@](O)(CN12)[C@@H]34`: the inhibition entry in series [1] was “inactive”. The selectivity ratio in [2] is above 3. Further, in [3], the CC50 at 48 h is above 757 µM. For the same compound, the pIC50 in [4] was 3.60.

As to `O=C1C=C[C@@H](O)[C@@H]2[C@H]3CCCN4CCC[C@@H](CN12)[C@@H]34`, in series [5], the inhibition entry was “inactive”. Further, in series [9], the CC50 at 48 h is above 762 µM. Also, the pIC50 in series [7] is 3.62. Further, the selectivity ratio in series [8] is above 3.1.

In the case of `O=c1cccc2n1C[C@@H]1CCCN3CCC[C@H]2[C@H]13`, the inhibition entry in [5] was “inactive”. Moreover, the CC50 at 48 h in series [9] was determined as 273 µM. The pIC50 in series [7] was 4.20. Further, the selectivity ratio in series [8] worked out at 4.3.

Consider `O=C1CCC[C@@H]2[C@H]3CCC[N+]4([O-])CCC[C@@H](CN12)[C@@H]34` (some centres not stated), for which the inhibition entry in series [1] and in series [5] was “inactive” each time.

With `O=C1[C@@H](O)CC[C@@H]2[C@H]3CCC[N+]4([O-])CCC[C@@H](CN12)[C@@H]34` (some centres not stated), the inhibition result in series [1] and in [5] was “inactive” each time.

As to `O=C1CC=C[C@@H]2[C@H]3CCCN4CCC[C@@](O)(CN12)[C@@H]34`, the inhibition result in series [1] and in [5] was “inactive” in each case.

For `NC(=O)c1ncn([C@@H]2O[C@H](CO)[C@@H](O)[C@H]2O)n1` [RIBAVIRIN], the selectivity ratio in series [2] was found to be 6.8; in [8] it was 813. Also, the pIC50 in series [4] was 2.92.
